Screening results: PubChem BioAssay, several laboratories
aDG glyco act: increases alpha dystroglycan glycosylation; activation, % at 10 µM; Pro5-aDG cells, alpha-DG glycosylation AlphaScreen (IIH6); 0% Pro5, 100% B10-LARGE cell signal; 360,000 compounds, 0.22% hits;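 active = activation of at least 8% versus controls, or a plate z-score of at least 8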;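 also: Pro5 are CHO cells carrying HIG-tagged alpha-DG that lacks glycosylation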
V-ATPase pHluor: yeast V-ATPase proton transport regulation by pHLuorin | AID 504577 | S. cerevisiae, pHLuorin cytosolic pH fluorescence | response, % at 10 µM | 350,000 compounds, 0.37% hits; in the data active = response mostly above about 7.3%, no sharp cut-off; inactive = mostly below about 5.4%; also: actives read high
Hep lipid drop: hepatic lipid droplet formation modulation | AML12 mouse hepatocytes, oleate lipid droplets, BODIPY imaging | 240,000 compounds, 0.4% hits | inhibition, % at 6.5 µM;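 active = lipid droplet intensity inhibited by at least 50%, with more than 500 cells counted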
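Assay system: AML12 hepatocytes (mouse); Probe or stimulus: oleic acid at 100 µM to induce lipid droplet formation; Dosing: compound at 6.5 µM only; Schedule: compound with oleate, overnight; Detection: fluorescence imaging, 20x objective, two fields per well; Measure: % inhibition of lipid droplet signal.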
MPTP inh: blocks calcium-induced mitochondrial swelling | isolated mouse mitochondria, Ca2+ swelling absorbance, 30 min | AID 602449 | inhibition, % at 10 µM | 360,000 compounds, 1.4% hits;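 active = inhibition of 50% or more, scaled per plate between neutral and stimulator controls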;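 also: 0% = DMSO wells given calcium and 100% = 1 mM EGTA wells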
ADAM10 inh: inhibits human ADAM10; inhibition, % at 7 µM; AID 720582; 370,000 compounds, 0.62% hits; recombinant ADAM10, EDANS/DABCYL FRET peptide cleavage, 3 h;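 active = inhibition above a per-campaign cutoff equal to the mean of compounds falling between control-based bounds plus 3 SD, cut at about 20% in these data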;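 also: 0% = DMSO wells while the 100% control is not disclosed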
Target sequence (O14672 214-748 limits assumed): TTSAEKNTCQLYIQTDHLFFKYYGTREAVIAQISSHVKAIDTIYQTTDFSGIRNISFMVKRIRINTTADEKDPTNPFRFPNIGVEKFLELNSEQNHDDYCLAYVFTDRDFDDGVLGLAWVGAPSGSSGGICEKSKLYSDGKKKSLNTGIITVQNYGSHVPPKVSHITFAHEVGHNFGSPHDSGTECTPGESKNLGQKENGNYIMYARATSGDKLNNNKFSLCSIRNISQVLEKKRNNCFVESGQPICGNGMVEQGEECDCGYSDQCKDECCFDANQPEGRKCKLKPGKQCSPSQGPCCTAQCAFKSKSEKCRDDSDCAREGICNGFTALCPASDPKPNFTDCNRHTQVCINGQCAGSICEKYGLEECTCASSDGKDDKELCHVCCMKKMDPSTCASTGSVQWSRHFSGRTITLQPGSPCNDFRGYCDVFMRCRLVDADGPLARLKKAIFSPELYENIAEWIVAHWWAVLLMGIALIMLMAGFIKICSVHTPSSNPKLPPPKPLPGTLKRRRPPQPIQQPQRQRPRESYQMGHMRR
ADAM17 inh: inhibitors of human ADAM17. P78536. recombinant ADAM17, EDANS/DABCYL FRET peptide cleavage. inhibition, % at 6.95 µM. 370,000 compounds, 0.83% hits. AID 720648;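 active = inhibition above the mean of compounds lying between control limits plus 3 SD, set per campaign, cut at about 8.5% in these data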;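 also: 0% = DMSO-only wells as the low control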
Rh123 counter: membrane potential counter-screen of mitochondrial pore inhibitors. shares compounds with MPTP inh. isolated mitochondria, Rhodamine 123 fluorescence. inhibition, % at 10 µM. 5,000 compounds, 78% hits; in the data active = inhibition above about 22%;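 also: 0% = DMSO vehicle and 100% = positive control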
MPTP abs DR: MPTP inhibition, dose response swelling confirmation. shares compounds with MPTP inh. isolated mitochondria swelling, absorbance. IC50, µM. 780 compounds, 58% hits. AID 651561; in the data active = IC50 below about 20 µM
MPTP cs DR: MPTP inhibitor counter-screen activity, dose response. 780 compounds, 49% hits. isolated mitochondria counterscreen, fluorescence read-out. shares compounds with MPTP inh. IC50, µM; in the data active = IC50 below about 80 µM
Numbers without * were called inactive; i = inactive; . = not tested or not shown. Most compounds without a hit are left out; they make up all but 3.1% or so of the library.

SMILES	aDG glyco act	V-ATPase pHluor	Hep lipid drop	MPTP inh	ADAM10 inh	ADAM17 inh	Rh123 counter	others
Cc1ccc2nc(/C(C#N)=C\c3ccc(Oc4ccc(C(F)(F)F)cc4[N+](=O)[O-])cc3)[nH]c2c1	1.0	-0.6	11.5	99.4*	-7.3	-1.6	58.9*
CC(N=c1ccccn1C(=O)Nc1cccc(C(F)(F)F)c1)c1ccco1 (stereo unspecified)	0.1	0.5	-16.2	90.1*	0.0	1.8	83.6*
CCC(=O)N1c2ccc(S(=O)(=O)N3CCN(CC)CC3)cc2CC1C (stereo unspecified)	0.0	-17.5	-5.7	-0.3	4.7	-1.2	.
CC1(C)CC(NC(=O)c2ccc(Cl)c(S(=O)(=O)N(Cc3ccccc3)c3ccccc3)c2)CC(C)(C)N1	-0.5	-0.7	.	96.6*	1.9	2.8	-19.9
COc1ccc(OC)c(NC(=O)CSc2ncccc2C(=O)O)c1	0.0	3.3	14.1	-4.0	-2.7	2.4	.
O=C(CSCc1nc2ccccc2[nH]1)Nc1ccc2ccccc2c1	0.1	-0.2	.	0.8	1.3	5.0	.
COC(=O)c1c(NC(=O)C2CCCCC2)sc2c1CCN(C(C)C)C2	0.3	-4.2	33.5	54.8*	-13.2	-7.0	-5.3	MPTP abs DR=i;MPTP cs DR=>80
Cc1ccc(C)c(OCCC(=O)NCCc2ccc(Cl)cc2)c1	0.1	-0.6	-3.0	1.1	7.5	2.0	.
COc1ccc2c(c1)c(CC(=O)NCc1cc([N+](=O)[O-])ccc1O)c(C)n2C(=O)c1ccc(Cl)cc1	-0.1	-3.6	5.9	27.3	-3.4	3.2	.
CCOC(=O)c1ccc(NC(=S)NCc2ccccc2)cc1	0.2	7.4	.	88.8*	10.7	1.4	86.8*
CCOc1cc(CNCc2ccncc2)cc(Br)c1OCc1ccc(F)cc1	1.9	0.5	-33.0	97.9*	0.0	2.2	15.0	MPTP abs DR=8.41*;MPTP cs DR=25.7*
CCOc1cc(/C=N/NC(=O)c2nnn(-c3nonc3N)c2C)ccc1OCc1ccc(F)cc1	-0.1	-0.9	14.4	0.5	7.6	-2.3	.
CC1CN(C(=O)c2cccc(C(=O)N3CC(C)OC(C)C3)c2)CC(C)O1 (stereo unspecified)	0.0	-2.1	.	-0.2	-2.5	-0.9	.
